This is an account of results in PMC6972567 (Journal of Clinical Pharmacology, 2019).

A value given as a limit tells only on which side of the number the result lay.

As usually defined, the Cmax is the highest concentration seen after dosing. As usually defined, the CL/F is clearance divided by bioavailability, as obtained after extravascular dosing. For orientation: half-life means the time in which the quantity being followed falls by half. Usually AUC(0-inf) stands for the area under the concentration-time curve extrapolated to infinity. By AUC(0-t) is commonly meant the area under the concentration-time curve up to a stated or last time point.

The nature of data set [1]: Plasma pharmacokinetics of the CYP probe substrates and metabolites. Particulars: for t1/2 / half-life: harmonic mean ± pseudo-SD; for AUC(0-inf): AUCinf; for AUC(0-t): AUCt. The data set is classed as in vivo, human.
The test system of another data set is CYP2C19. The data set is classed as in vivo, human. The settings on record: probe with upadacitinib 30 mg once daily relative to probe alone, all subjects.
The next data set has as its target T1, CYP1A2 (Homo sapiens, UniProt P05177).
T1 sequence (P05177 1-516): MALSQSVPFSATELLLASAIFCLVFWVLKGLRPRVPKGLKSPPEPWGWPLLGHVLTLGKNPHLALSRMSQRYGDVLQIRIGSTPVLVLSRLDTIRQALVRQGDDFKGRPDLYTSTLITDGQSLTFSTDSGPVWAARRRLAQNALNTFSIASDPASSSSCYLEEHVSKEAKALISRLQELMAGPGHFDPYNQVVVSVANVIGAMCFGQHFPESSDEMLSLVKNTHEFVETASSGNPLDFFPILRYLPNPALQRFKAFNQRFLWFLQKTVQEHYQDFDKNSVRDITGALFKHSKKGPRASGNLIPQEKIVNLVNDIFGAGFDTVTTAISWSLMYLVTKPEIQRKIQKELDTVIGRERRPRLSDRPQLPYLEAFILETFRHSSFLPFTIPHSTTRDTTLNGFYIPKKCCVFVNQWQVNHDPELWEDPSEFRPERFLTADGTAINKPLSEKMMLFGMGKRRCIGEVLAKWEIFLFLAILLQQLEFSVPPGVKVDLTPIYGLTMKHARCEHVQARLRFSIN
Type of data set: in vivo. The settings on record: probe with upadacitinib 30 mg once daily relative to probe alone, all subjects. The gist of the method: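 Twenty subjects received single oral doses on two occasions: a caffeine 200 mg tablet with the other cocktail probes, after a 10-hour minimum fast and 4 hours before lunch. This was given first alone, then after a 5-day washout on day 12 of test compound 30 mg once daily (days 1‐15). Heparinised plasma was sampled predose through 24 h and at 36 h, with validated assay.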

The subject of the next data set is CYP2D6. The data set is classed as in vivo, human. The settings on record: probe with upadacitinib 30 mg once daily relative to probe alone, all subjects.
For data set [2], the system named is CYP3A. The data set is classed as in vivo, human.
The nature of data set [3]: Safety assessments in the cocktail study. The data set is classed as in vivo, human.
For data set [4] the following is noted: cited from earlier work.
Data set [5] has as its system CYP3A. Particulars: cited from earlier work.
The mark [6] stands for this setting: Period 1, CYP probes alone, median (range).
Setting [7] is: Period 1, CYP probes alone, n = 20, mean ± SD.
[8] abbreviates: Period 2, CYP probes + upadacitinib 30 mg once daily.
Setting [9] is: Period 2, CYP probes + upadacitinib 30 mg once daily, median (range).
The mark [10] stands for this setting: Period 2, CYP probes + upadacitinib 30 mg once daily, n = 20, mean ± SD.
The mark [11] stands for this setting: human, plasma, oral, t1/2, Period 2, CYP probes + upadacitinib 30 mg once daily.
[12] abbreviates: human, plasma, oral, Period 1, CYP probes alone, n = 20, mean ± SD.
Where [13] appears, read: human, plasma, oral, Period 2, CYP probes + upadacitinib 30 mg once daily, n = 20, mean ± SD.
Setting [14] is: multiple doses of upadacitinib 30 mg once daily.
Where [15] appears, read: probe with upadacitinib 30 mg once daily relative to probe alone, all subjects.

For the compound `COc1ccc2nc([S+]([O-])Cc3ncc(CO)c(OC)c3C)[nH]c2c1` (centres unmarked) [5‐Hydroxy omeprazole, 5‐hydroxy‐omeprazole], the t1/2 in data set [1] (Period 1, CYP probes alone) worked out at 1.36 ± 0.293 h; in data set [1] (setting [8]), 1.37 ± 0.319 h. The Tmax in data set [1] (setting [6]) and in data set [1] (setting [9]) was 3.0 (2.0‐6.0) h in each case. In addition, the figures for the AUCinf in data set [1] (setting [7]) and in data set [1] (setting [10]) were 1.29 ± 0.364 µg·h/mL and 1.18 ± 0.302 µg·h/mL, respectively. Besides, the AUCt in data set [1] (setting [7]) is 1.27 ± 0.359 µg·h/mL; in data set [1] (setting [10]) it was 1.16 ± 0.292 µg·h/mL. In addition, the Cmax came to 0.435 ± 0.155 µg/mL in data set [1] (Period 1, CYP probes alone, single oral dose, plasma, healthy subjects n = 20, mean ± SD) and 0.389 ± 0.116 µg/mL in data set [1] (Period 2, CYP probes + upadacitinib 30 mg once daily, plasma, n = 20, mean ± SD). Also, the “AUCinf Central Value Ratio (90%CI)” value in the data set on CYP2C19 was 0.92 (0.86‐0.99). Moreover, the “AUCt Central Value Ratio (90%CI)” value with CYP2C19 was 0.92 (0.85‐0.99).
Regarding `Cn1c(=O)c2c(ncn2C)n(C)c1=O` [Caffeine, caffeine], the CL/F in data set [1] (setting [7]) amounted to 6.53 ± 2.99 L/h; in data set [1] (setting [10]), 5.31 ± 2.26 L/h. Moreover, the Tmax in data set [1] (setting [9]) is 2.0 (1.0‐4.0) h; in data set [1] (human, plasma, oral), 2 h. Also, the half-life is 4.52 ± 1.5 h in data set [1] (human, plasma, oral, t1/2, Period 1, CYP probes alone) and 5.28 ± 1.5 h in data set [1] (setting [11]). Also, the maximum concentration (Cmax) in data set [1] (human, plasma, po) stood at 4.19 ± 0.826 µg/mL. The “AUCinf Central Value Ratio (90%CI)” value on CYP1A2 was 1.22 (1.15‐1.29). Besides, the “AUCt Central Value Ratio (90%CI)” value on CYP1A2 is 1.21 (1.15‐1.28). In addition, the “Cmax Central Value Ratio (90%CI)” value on CYP1A2 is reported as 1.13 (1.05‐1.22).
For the compound `COc1ccc2c(c1)[C@]13CCCC[C@@H]1[C@H](C2)N(C)CC3` [Dextromethorphan, dextromethorphan], the t1/2 in data set [1] (Period 1, CYP probes alone) amounted to 6.82 ± 4.68 h; in data set [1] (setting [8]), 7.26 ± 5.08 h. Moreover, the CL/F came out at 4120 ± 5580 L/h in data set [1] (setting [7]) and 3390 ± 4560 L/h in data set [1] (setting [10]). In addition, the Tmax is 3.5 (2.0‐6.0) h in data set [1] (setting [9]) and 3.5 h in data set [1] (human, plasma, oral). In addition, the area under the curve AUC(0-inf) turned out to be 0.403 ± 0.706 µg·h/mL in data set [1] (setting [12]) and 0.328 ± 0.552 µg·h/mL in data set [1] (setting [13]). The AUC(0-t) in data set [1] (setting [12]) was 0.25 ± 0.397 µg·h/mL; in data set [1] (setting [13]), 0.225 ± 0.347 µg·h/mL. For the same compound, the Cmax in data set [1] (human, plasma, po) came out at 0.00777 ± 0.0101 µg/mL. Moreover, in the data set on CYP2D6, the “AUCinf Central Value Ratio (90%CI)” value is listed as 1.07 (0.95‐1.22). Further, the “AUCt Central Value Ratio (90%CI)” value in the data set with CYP2D6 was 1.10 (0.97‐1.25). In the data set with CYP2D6, the “Cmax Central Value Ratio (90%CI)” value is given as 1.09 (0.98‐1.21).
As to `Cc1ncc2n1-c1ccc(Cl)cc1C(c1ccccc1F)=NC2` [Midazolam, midazolam], the t1/2 in data set [1] (Period 1, CYP probes alone) is 4.65 ± 2.51 h. Further, in data set [1] (setting [6]), the Tmax was 0.5 (0.5‐1.0) h. In addition, in data set [1] (setting [7]), the CL/F stood at 68.1 ± 29.2 L/h. In addition, in data set [1] (setting [8]), the t1/2 stood at 4.08 ± 2.33 h. Besides, the CL/F in data set [1] (setting [10]) was determined as 90.2 ± 32.7 L/h. In addition, in data set [1] (setting [13]), the AUC(0-inf) was determined as 0.0646 ± 0.0309 µg·h/mL and the area under the curve AUC(0-t) came out at 0.0632 ± 0.0296 µg·h/mL. The AUC(0-t) in data set [1] (setting [12]) amounted to 0.0875 ± 0.0445 µg·h/mL. Moreover, in data set [1] (human, plasma, po), the peak concentration (Cmax) is 0.0326 ± 0.0141 µg/mL. For the same compound, in the data set on CYP3A [2] (setting [14]), the “decrease in AUCinf” value stood at 26% and the “decrease in Cmax” value is 26%. Besides, in the data set with CYP3A [2] (setting [15]), the “AUCinf Central Value Ratio (90%CI)” value is recorded as 0.74 (0.68‐0.80), the “AUCt Central Value Ratio (90%CI)” value was 0.74 (0.68‐0.80) and the “Cmax Central Value Ratio (90%CI)” value is listed as 0.74 (0.68‐0.80). For the same compound, the decrease in exposure in the data set on CYP3A [2] (upadacitinib 30 mg once daily) is recorded as 26%.
In the case of `COc1ccc2[nH]c([S+]([O-])Cc3ncc(C)c(OC)c3C)nc2c1` (centres unmarked) [Omeprazole, omeprazole], the CL/F in data set [1] (setting [7]) is 26.5 ± 20.5 L/h. Also, the Tmax in data set [1] (setting [9]) is on record as 3.0 (2.0‐6.0) h. Also, the CL/F in data set [1] (setting [10]) is recorded as 34.9 ± 24.7 L/h. For the same compound, the Tmax in data set [1] (human, plasma, oral) stood at 3 h. Besides, in data set [1] (setting [12]), the AUC(0-inf) was 2.89 ± 2.87 µg·h/mL and the AUC(0-t) was found to be 2.52 ± 2.75 µg·h/mL. Also, in data set [1] (setting [13]), the AUC(0-inf) amounted to 2.08 ± 1.86 µg·h/mL and the AUC(0-t) is 2 ± 1.82 µg·h/mL. In addition, the half-life in data set [1] (setting [11]) is 1.14 ± 0.386 h. Moreover, in the data set with CYP2C19, the “AUCinf Central Value Ratio (90%CI)” value is 0.82 (0.72‐0.94), the “AUCt Central Value Ratio (90%CI)” value was 0.87 (0.77‐0.99) and the “Cmax Central Value Ratio (90%CI)” value is reported as 0.87 (0.72‐1.05).
In the case of `CC(=O)C[C@@H](c1ccccc1)c1c(O)c2ccccc2oc1=O` [S‐warfarin], the values for the Tmax in data set [1] (setting [6]) and in data set [1] (setting [9]) were 2.0 (0.5‐4.0) h and 2.0 (0.5‐3.0) h, respectively. For the same compound, the “concentrations at the start of period 2” value in data set [1] (carryover after 5-day washout) is listed as < 5 % of S‐warfarin Cmax.
`CC[C@@H]1CN(C(=O)NCC(F)(F)F)C[C@@H]1c1cnc2cnc3[nH]ccc3n12` [Upadacitinib]: in the data set with CYP3A [2] (upadacitinib 30 mg once daily, midazolam probe), the “effect of upadacitinib on CYP3A activity / probe exposure in vivo (in words)” value was “limited effect”. In data set [3] (CYP probe substrates alone or after multiple doses of upadacitinib 30 mg once daily, healthy subjects), the tolerability entry was “well tolerated”. Further, in data set [3] (one subject), the “adverse event assessed as possibly related to upadacitinib” value is reported as “mild oropharyngeal pain”. In addition, in data set [4], the “administered dose recovered as unchanged upadacitinib in feces and urine” value is “more than 60%”; the metabolizing enzymes entry is reported as “metabolized by cytochrome P450 (CYP) 3A and, to a lesser extent, by CYP2D6”. In data set [4] (multiple once-daily dosing of the extended-release formulation), the accumulation in plasma entry is reported as “no accumulation”. In addition, the “sensitivity as CYP3A substrate” value in the data set on CYP3A [5] (concluded from ketoconazole and rifampin interaction) was “not a sensitive substrate for CYP3A”. Moreover, the “increase in upadacitinib AUC” value with CYP3A [5] (with ketoconazole, a strong CYP3A inhibitor) is 75%.
